A selection: hits, their analogues and other compounds. The true share with any hit is near 0.91%.
zVAD death inh = L929 zVAD cell death inhibition; viability rescue, % at 10 µM; L929 zVAD necroptosis rescue, ATP luminescence, 24 h; with zVAD 60 µM; actives 0.38% (n = 220,000); AID 1377;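 active = activation, scaled between plate controls, above about 75%, limit read from the data; inactive = activation under that limit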;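 also: 0% = zVAD with DMSO and 100% = DMSO alone without zVAD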
Lipid droplet = hepatic lipid droplet formation modulation. AML12 mouse hepatocytes, oleate lipid droplets, BODIPY imaging. inhibition, % at 6.5 µM. actives 0.4% (n = 240,000);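 active = lipid droplet intensity inhibited by at least 50%, with more than 500 cells counted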
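Assay system: AML12 hepatocytes (mouse) / Also added: 100 µM oleic acid challenge / Times: overnight treatment with compound plus oleate / Detection: high-content imaging of BODIPY-stained droplets and DAPI nuclei / Evaluation: % inhibition of lipid droplet signal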
TNF death inh = TNF-alpha cell death inhibition in Jurkat FADD-/- cells | activation (protection from cell death), % at 10 µM | actives 0.068% (n = 220,000) | AID 463075 | Jurkat FADD-/- TNF necroptosis rescue, ATP luminescence, 24 h; 0 = TNF only, 100 = no-TNF cells;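 active = activation, meaning protection from cell death, of at least 50% relative to plate controls; inactive = activation below 50%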;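 also: necroptosis triggered by 40 ng/mL TNF-alpha added together with compound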
Arbovirus anti = antivirals against arbovirus infection. arbovirus infection cell-based antiviral screen. inhibition, % at 10 µM. actives 0.37% (n = 200,000). AID 1251; in the data active = inhibition above about 30%
Pf gametocyte = kills late stage P. falciparum gametocytes; P. falciparum stage V gametocytes, ATP luminescence, 24 h; inhibition, % at 10.9 µM; actives 0.065% (n = 150,000); AID 743093;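 active = inhibition above the mean plus 3 SD of compounds within the control limits, set per campaign, cut at about 38% in these data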;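 also: 0% = DMSO wells and 100% = medium only without gametocytes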
zVAD necrop conf = confirmed blocker of zVAD induced death in L929 cells; shares compounds with zVAD death inh; L929 zVAD-induced necroptosis rescue, ATP luminescence, 24 h; activation (protection from necroptosis), % at 10 µM; actives 16% (n = 760);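 active = mean protection from necroptosis of at least 50% over duplicate tests; inactive = mean protection below 50%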;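 also: 0% = cells with zVAD alone and 100% = vehicle cells without zVAD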
* = called active by the depositor; . = not tested or not shown.

SMILES	zVAD death inh	Lipid droplet	TNF death inh	Arbovirus anti	Pf gametocyte	zVAD necrop conf
CCOC(=O)[C@@H]1[C@H]2COc3cc(OC)ccc3[C@@H]2N2C(=O)N(c3cccc(Cl)c3)C(=O)[C@@]12C	.	-0.6	.	.	.	.
CCOC(=O)c1nn(-c2cccc(OC)c2)c2nc(Nc3ccccc3)cc(=O)n12	9.3	16.5	0.0	-8.1	4.8	.
CC1=CC(=Nc2c(C)n(C)n(-c3ccccc3)c2=O)C=CC1=O	76.7*	3.3	-16.0	.	.	50.0*
Cc1ccnc(NC(=O)Nc2ccc3c(c2)OCO3)c1	84.9*	2.8	1.1	-8.7	13.0	1.7
NCCc1nc(-c2ccccc2)cs1	-0.7	-7.9	0.3	1.1	6.1	.
O=C(Nc1nc(-c2ccc3c(c2)OCO3)cs1)C1COc2ccccc2O1 (configuration not stated)	0.0	-5.7	1.1	52.2*	.	.
Cc1cc(C(C)(C)C)cc(C)c1C(=O)O	1.1	.	-0.2	.	8.3	.
O=C(Nc1ccc2c(c1)OCCO2)Nc1ccc2c(c1)OCO2	0.9	13.8	-1.9	-16.8	.	.
COc1ccc(NC(=O)Nc2ccccn2)cc1OC	76.5*	4.5	8.3	.	-10.1	35.5
CCN(CC)CCNC(=O)c1cc2c(=O)n(C)c3ccccc3c2n1C	77.2*	.	4.5	14.2	.	19.7
CS(=O)(=O)Nc1cccc(-c2cnc3ccccc3n2)c1	.	0.9	.	.	.	.
CCC(SC1=NCCS1)C(=O)Nc1nnc(-c2ccccc2OC)s1 (configuration not stated)	83.2*	-4.4	2.8	2.0	.	1.3
CCn1c(=NC(=O)c2ccc(S(=O)(=O)N3CCOCC3)cc2)sc2cccc(OC)c21	76.6*	.	-9.6	8.1	20.0	8.3
CCNc1ncnc2c1cnn2C	1.7	8.3	1.8	4.5	-6.2	.
CCOC(=O)c1nn(-c2cccc(Cl)c2)c2nc(Nc3ccccc3)cc(=O)n12	1.8	39.0	0.4	34.4*	-17.7	.
O=C(COc1ccccc1)Nc1ccc2[nH]c(=O)[nH]c2c1	76.5*	2.3	-1.6	3.6	4.5	1.9
O=C(Nc1ccc(Cl)c(Cl)c1)Nc1ccccn1	.	2.7	.	.	.	.
COCCn1c(C)cc(C(=O)CSc2nc3ccccc3c(=O)n2Cc2ccco2)c1C	0.5	5.3	3.6	-1.2	2.5	.
O=C(Oc1c(-c2ccccc2)oc2ccccc2c1=O)c1ccccc1	79.4*	.	-8.5	-0.3	14.3	1.7
Cc1ccc(NC2c3ncccc3C(=O)N2C2CCCCC2)cc1 (configuration not stated)	0.3	.	-0.4	11.2	.	.
C(=N\Nc1nc2ccccc2s1)/c1ccco1	93.9*	.	17.4	10.1	.	48.7
NC(=O)c1ccc(-n2nnnc2SCc2ccccc2)cc1	0.8	1.7	0.4	0.8	-18.8	.
Cc1ccccc1C(=O)Nc1cc(NC(=O)c2ccccc2C)cc(C(=O)O)c1	.	0.0	.	.	.	.
COC(=O)c1c(-c2ccc(F)cc2)csc1NC(=O)c1ccco1	0.0	-34.6	-0.1	-7.7	.	.
O=c1[nH]c2ccccc2nc1/C=C/c1ccc(F)cc1	67.3	11.9	-3.6	0.1	-7.8	.
SMILES	zVAD death inh	Lipid droplet	TNF death inh	Arbovirus anti	Pf gametocyte	zVAD necrop conf
Cc1ccc(NC(=O)Nc2cccnc2)cc1NC(=O)Nc1cccnc1	77.3*	30.8	-10.7	.	.	5.6
Cc1ccc(/C=N\Nc2nc3ccc(Cl)cc3[nH]2)o1	86.5*	.	8.6	-7.1	.	78.0*
O=C(NCC(=O)N1CCN(c2ccccn2)CC1)c1ccc(Br)o1	.	1.2	.	.	.	.
S=C(NCCc1ccc(Cl)cc1)NC1CC1	91.8*	-1.1	-0.1	1.1	-18.0	5.8
Nc1nnnn1/N=C/C(Br)=C/c1ccccc1	116.0*	.	-17.3	-32.2	.	101.8*
O=[N+]([O-])c1cc(-c2nnc(Nc3ccccc3)c3ccccc23)ccc1N1CCOCC1	98.5*	-6.0	1.3	-10.8	-1.8	36.0
Cc1sc(NC(=O)Nc2ccccc2)c(C(N)=O)c1C	76.6*	5.3	0.6	0.1	-3.1	0.9
O=C(CSCc1ccc(F)cc1)Nc1ccc(F)cc1	0.3	-0.7	78.8*	9.1	7.8	.
Cc1cc(C(=O)NCCc2ccccc2)c2cc(F)ccc2n1	0.6	5.0	1.0	4.6	3.9	.
COc1ccc(-n2cnc3cc(NC(=O)c4ccco4)ccc32)cc1	82.6*	13.4	3.5	-0.8	.	47.3
Cc1ccc(OCCCC(=O)Nc2nccs2)cc1	0.1	.	-0.9	5.1	16.3	.
CC(C)Cc1ccc(CN2CCCC(NC(=O)c3cccc(-n4cnnc4)c3)C2)cc1 (configuration not stated)	.	-9.6	.	.	.	.
CCC1CCCCN1C(=O)CSc1nnc(CNC(=O)c2c(F)cccc2Cl)o1 (configuration not stated)	.	-3.4	.	.	.	.
Cc1ccc2nc(NC(=O)c3ccc(NS(=O)(=O)c4cccs4)cc3)sc2c1	2.1	-3.0	4.7	-13.7	-12.4	.
CCN(CC)c1nc2ccccc2n(Cc2cccc(OC)c2)c1=O	.	7.9	.	.	.	.
CSc1ccc(CCNC(=O)CN2C(=O)c3cccnc3Oc3ccc(C)cc32)cc1	.	-19.8	.	.	.	.
OC(CNC1CCCC1)COc1ccc(Cl)cc1 (configuration not stated)	.	5.3	.	.	0.3	.
Cc1ccccc1C(=O)NC(=S)Nc1ccc2[nH]c(=O)[nH]c2c1	75.7*	36.7	0.2	-4.8	2.9	3.0
COc1ccccc1CNC(=O)C/C(C)=N/NC(=O)Cc1ccc(Cl)cc1	.	0.3	.	.	.	.
CCC(NC(=O)CCl)c1ccc(C)cc1 (configuration not stated)	76.6*	-4.2	18.6	18.4	7.7	1.5
CCOc1ccc(CCNC(=O)COC(=O)COc2ccc(Br)cc2)cc1OCC	.	-0.5	.	.	.	.
O=C(Nc1ncc2c(n1)-c1ccccc1CC2)C1CC1	76.1*	.	-4.2	-0.4	30.2	2.2
O=C(Oc1ccc(-c2cnc3ccccc3n2)cc1)c1cc([N+](=O)[O-])ccc1Cl	73.4	.	-1.3	-1.2	-15.7	.
O=C(O)c1ccc(N=Cc2c(O)ccc3oc4c(c23)CCCC4)cc1	0.6	.	-16.9	.	-9.8	.
CCOCCCN(C(=O)Cn1nnc(-c2ccc(C)o2)n1)C(C(=O)NCC1CCCO1)c1ccc(F)cc1 (configuration not stated)	1.5	-1.2	-0.6	.	-1.9	.
SMILES	zVAD death inh	Lipid droplet	TNF death inh	Arbovirus anti	Pf gametocyte	zVAD necrop conf
CCn1c(SC(C)C(=O)Nc2nccs2)nnc1-c1ccncc1 (configuration not stated)	.	-0.4	.	.	.	.
C(=N\Nc1nc2ccccc2s1)/c1cccs1	81.8*	.	10.2	18.5	.	10.4
O=C(CCl)N(c1ccccc1)C1CCCCC1	78.2*	-6.0	-20.1	-33.2	-3.7	65.8*
O=C(NNC(=O)c1cccs1)c1ccc(Cl)c([N+](=O)[O-])c1	-0.7	-1.0	-0.2	2.4	.	.
CCN1CCc2c(sc3c2c(NCc2ccco2)nc2nnnn23)C1	-1.2	4.0	4.1	32.5*	.	.
COc1ccc(C2C=C(c3ccccc3)Nc3nnnn32)cc1 (configuration not stated)	-0.2	.	-1.3	2.9	-4.8	.
C/C(=N\NC(=O)c1ccc(NS(=O)(=O)c2cccs2)cc1)c1ccc(C(C)(C)C)cc1	82.4*	32.6	7.5	-16.3	3.1	5.8
COC(=O)c1c(NC(=O)Nc2ccc(Cl)cc2)sc(C)c1C	0.1	-1.1	0.8	8.5	3.9	.
O=C(Nc1ccc2c(c1)OCO2)Nc1ccc(Br)cn1	78.6*	21.8	8.4	-16.1	8.2	0.8
Cc1[nH]nc2c1C(c1c[nH]c3ccccc13)C(C#N)=C(N)O2 (configuration not stated)	76.6*	5.8	-4.7	.	-1.0	36.6
COc1cccc(C(=O)Nc2nc(-c3ccncc3)cs2)c1	67.2	0.2	0.0	4.3	2.0	.

Screens: PubChem BioAssay, several laboratories
